Experimental data taken from ChEMBL document CHEMBL3352221, “Acyclic tethers mimicking subunits of polysaccharide ligands: selectin antagonists” (ACS Med Chem Lett, 2014).
Activity calls are given as the source filed them. The calls are words filed in the database; no cut-off is given here.

Key:
P-selectin [1] = target: T1, P-selectin (Homo sapiens, UniProt P16109); assay: Antagonist activity at P-selectin (unknown origin) by surface plasmon resonance-based dynamic assay
T1 sequence (P16109 whole entry): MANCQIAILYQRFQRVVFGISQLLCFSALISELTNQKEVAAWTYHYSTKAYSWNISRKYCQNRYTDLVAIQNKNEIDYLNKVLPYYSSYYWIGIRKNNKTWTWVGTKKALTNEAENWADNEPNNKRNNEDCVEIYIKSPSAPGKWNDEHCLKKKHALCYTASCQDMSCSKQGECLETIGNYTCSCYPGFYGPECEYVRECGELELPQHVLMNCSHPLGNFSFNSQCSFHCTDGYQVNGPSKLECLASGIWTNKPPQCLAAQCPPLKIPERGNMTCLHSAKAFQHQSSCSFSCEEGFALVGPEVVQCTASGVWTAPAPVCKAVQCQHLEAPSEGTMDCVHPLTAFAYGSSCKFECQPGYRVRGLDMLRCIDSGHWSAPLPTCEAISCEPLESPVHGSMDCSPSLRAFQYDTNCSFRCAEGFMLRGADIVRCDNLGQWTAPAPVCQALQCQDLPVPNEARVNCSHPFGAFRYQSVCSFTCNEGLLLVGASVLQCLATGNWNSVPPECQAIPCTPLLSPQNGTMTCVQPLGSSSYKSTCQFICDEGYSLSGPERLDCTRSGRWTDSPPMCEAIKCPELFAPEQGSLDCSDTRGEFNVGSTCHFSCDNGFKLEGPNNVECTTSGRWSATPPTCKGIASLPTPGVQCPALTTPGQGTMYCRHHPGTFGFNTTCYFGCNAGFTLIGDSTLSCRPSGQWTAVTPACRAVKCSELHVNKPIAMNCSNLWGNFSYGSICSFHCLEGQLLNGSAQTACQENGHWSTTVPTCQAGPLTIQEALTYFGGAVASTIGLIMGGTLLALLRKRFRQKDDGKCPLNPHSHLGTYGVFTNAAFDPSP

P-selectin [2] = target: T1, P-selectin; assay: Antagonist activity at P-selectin (unknown origin) assessed as adhesion to [3H]thymidine-labelled human HL60 cells by static assay; format: cell-based, HL-60
In short: (§1)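 HL-60 cells labelled with [3H]thymidine in the culture medium. Wells precoated with goat anti-human IgG, then E- or P-selectin IgG (per line) captured. Labelled cells incubated on the immobilized selectin with test compound over a dose range. Non-adherent cells washed off, bound radioactivity counted, and IC50 derived from the dose-dependent loss of adherent cells.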

E-selectin = target: T2, E-selectin (Homo sapiens, UniProt P16581); assay: Antagonist activity at E-selectin (unknown origin) assessed as adhesion to [3H]thymidine-labelled human HL60 cells by static assay; format: cell-based, HL-60; in short: as §1
T2 sequence (P16581 whole entry): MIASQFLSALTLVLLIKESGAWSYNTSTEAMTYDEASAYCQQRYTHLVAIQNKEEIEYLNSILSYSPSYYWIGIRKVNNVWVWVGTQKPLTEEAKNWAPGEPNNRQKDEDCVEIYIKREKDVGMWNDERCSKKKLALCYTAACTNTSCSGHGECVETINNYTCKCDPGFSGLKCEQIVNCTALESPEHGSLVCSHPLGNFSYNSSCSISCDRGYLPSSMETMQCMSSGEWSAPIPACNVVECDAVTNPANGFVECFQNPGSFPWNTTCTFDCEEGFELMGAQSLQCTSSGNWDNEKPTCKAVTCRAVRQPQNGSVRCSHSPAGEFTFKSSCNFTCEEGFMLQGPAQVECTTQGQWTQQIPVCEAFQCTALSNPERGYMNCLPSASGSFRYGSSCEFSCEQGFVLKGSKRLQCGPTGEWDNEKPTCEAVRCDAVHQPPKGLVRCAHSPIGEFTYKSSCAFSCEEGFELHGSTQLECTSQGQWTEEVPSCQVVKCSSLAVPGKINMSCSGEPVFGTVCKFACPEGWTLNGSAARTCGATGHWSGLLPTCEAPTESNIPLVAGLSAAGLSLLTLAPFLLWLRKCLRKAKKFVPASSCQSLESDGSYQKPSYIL

Mus musculus = assay: Inhibition of TNFalpha-induced decrease in leukocyte rolling flux in mouse cremaster at 100 mg/kg, iv; format: functional, organism-based; set-up: dose 100 mg/kg
In short: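 Intravital microscopy of mouse cremaster. Mice receive rmTNFα in 150 μL saline. Compound in saline, or saline alone, is given intrajugularly at 100 mg/kg. Leukocyte rolling is read before and 10 min after injection. Means of 5 readings per venule, 10 venules per mouse, 5–6 mice per condition (±SEM).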

IC50 (P-selectin [1])	IC50 (P-selectin [2])	IC50 (E-selectin)	SMILES	inhibition (Mus musculus)
19 µM			CC(C)OC(=O)[C@H](O[C@@H]1O[C@@H](C)[C@@H](O)[C@@H](O)[C@@H]1O)[C@@H](O[C@@H]1O[C@H](CO)[C@H](OC(=O)c2ccccc2)[C@H](O[C@H](Cc2ccccc2)C(=O)O)[C@H]1O)C(=O)OC(C)C	
520 µM	1900 µM	2080 µM	COC(=O)[C@H](O[C@@H]1O[C@@H](C)[C@@H](O)[C@@H](O)[C@@H]1O)[C@@H](O[C@@H]1O[C@H](CO)[C@H](O)[C@H](O[C@H](Cc2ccccc2)C(=O)O)[C@H]1OC(=O)c1ccccc1)C(=O)OC	
34 µM	190 µM	220 µM	CC(C)OC(=O)[C@H](O[C@@H]1O[C@@H](C)[C@@H](O)[C@@H](O)[C@@H]1O)[C@@H](O[C@@H]1O[C@H](CO)[C@H](O)[C@H](O[C@H](Cc2ccccc2)C(=O)O)[C@H]1OC(=O)c1ccccc1)C(=O)OC(C)C	
18 µM	110 µM	140 µM	COC(=O)[C@H](O[C@@H]1O[C@@H](C)[C@@H](O)[C@@H](O)[C@@H]1O)[C@@H](O[C@@H]1O[C@H](CO)[C@H](OC(=O)c2ccccc2)[C@H](O[C@H](Cc2ccccc2)C(=O)O)[C@H]1OC(=O)c1ccccc1)C(=O)OC	
	4840 µM	5460 µM	COC(=O)[C@H](O[C@@H]1O[C@@H](C)[C@@H](O)[C@@H](O)[C@@H]1O)[C@@H](O[C@@H]1O[C@H](CO)[C@H](O)[C@H](O[C@H](Cc2ccccc2)C(=O)O)[C@H]1O)C(=O)OC	

Continued, compound first:

SMILES	IC50 (P-selectin [1])	IC50 (P-selectin [2])	IC50 (E-selectin)	inhibition (Mus musculus)
CC(=O)N[C@H]1[C@H]([C@H](O)[C@H](O)CO)O[C@@](O[C@H]2[C@@H](O)[C@@H](CO)O[C@@H](O[C@@H]([C@H](O[C@@H]3O[C@@H](C)[C@@H](O)[C@@H](O)[C@@H]3O)[C@H](C=O)NC(C)=O)[C@H](O)CO)[C@@H]2O)(C(=O)O)C[C@@H]1O				Active
CC(C)OC(=O)[C@H](O[C@H]1O[C@@H](CO)[C@H](OC(=O)c2ccccc2)[C@@H](O[C@@H](Cc2ccccc2)C(=O)O)[C@H]1OC(=O)c1ccccc1)[C@@H](O[C@H]1O[C@@H](C)[C@@H](O)[C@@H](O)[C@@H]1O)C(=O)OCCc1cn(CCCCCOC(=O)[C@H](O[C@@H]2O[C@@H](C)[C@@H](O)[C@@H](O)[C@H]2O)[C@@H](O[C@@H]2O[C@H](CO)[C@H](OC(=O)c3ccccc3)[C@H](O[C@H](Cc3ccccc3)C(=O)O)[C@H]2OC(=O)c2ccccc2)C(=O)OC(C)C)nn1	8 µM			
CC(C)OC(=O)[C@H](O[C@@H]1O[C@@H](C)[C@@H](O)[C@@H](O)[C@@H]1O)[C@@H](O[C@@H]1O[C@H](CO)[C@H](OC(=O)c2ccccc2)[C@H](O[C@H](Cc2ccccc2)C(=O)O)[C@H]1OC(=O)c1ccccc1)C(=O)OC(C)C	8 µM	67 µM	76 µM	
COC(=O)[C@H](O[C@@H]1O[C@H](CO)[C@H](OC(=O)c2ccccc2)[C@H](O[C@H](Cc2ccccc2)C(=O)O)[C@H]1OC(=O)c1ccccc1)[C@@H](O[C@@H]1O[C@@H](C)[C@@H](O)[C@@H](O)[C@@H]1O)C(=O)OC(C)C	16 µM			
COC(=O)[C@H](O[C@@H]1O[C@@H](C)[C@@H](O)[C@@H](O)[C@@H]1O)[C@@H](O[C@@H]1O[C@H](CO)[C@H](OC(=O)c2ccccc2)[C@H](O[C@H](Cc2ccccc2)C(=O)O)[C@H]1OC(=O)c1ccccc1)C(=O)OC(C)C	21 µM			
